Assay results taken from the EternaBench riboswitch data.

Tested on: MS2 coat protein
Assay: apparent Kd, MS2 coat protein; higher = weaker binding; RNA-MaP array; FMN 200 µM where present
How it was run: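 The apparent Kd is the median of filtered binding-curve fits, one per cluster, to green signal normalised to red-channel RNA signal and control-cluster median Fmax. The clusters were on Illumina sequencing chips, and stalled E. coli RNA polymerase had transcribed the designs on them. Titration used SNAP-549-labelled MS2 coat protein from 0.7 or 1.5 nM, doubling to 3 µM, without and then with constant ligand, in 100 mM Tris-HCl pH 7.5, 80 mM KCl, 4 mM MgCl2, BSA, DTT, yeast tRNA and Tween-20.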

[1] = designed as: ON switch for flavin mononucleotide, no ligand
[2] = ligand present: flavin mononucleotide, designed as: ON switch for flavin mononucleotide
[3] = designed as: OFF switch for flavin mononucleotide, no ligand
[4] = ligand present: flavin mononucleotide, designed as: OFF switch for flavin mononucleotide

Row | Sequence | apparent Kd [1] [nM] | apparent Kd [2] [nM] | apparent Kd [3] [nM] | apparent Kd [4] [nM]
1 | CGUAACUGCAUAGGAUAUUGAUACAUGAGGAUCACCCAUGUUUUUGGGAUUAGUAAUAUAUUAAGCAAGAAGGAUGGAGUUACG | 74.2 | 39.9 |  | 
2 | UAAUGACCUGUACCUAGUUGGUGACAUGAGGAUCACCCAUGUCAGGAUAUCGGGUUUGAAAACAACGAGAAGGGACAACGGGUG |  |  | 20.9 | 42.1
3 | CCUUUUGUAUAAGGAUAUGUAACAAGGUGUAGGUUUGUAGGACUUGCGCUUACAGAAGGUAUACAUGAGGAUCACCCAUGUCGA |  |  | 29.9 | 157
4 | UGUCCAUAGCAGAAGGACAUAAAUAACCAUGAAAACAUGAGGAUCACCCAUGUAGGAUAUGCUAUGGACUAAGAGCGAAAGCUC |  |  | 5.38 | 17.8
5 | GUGCCUUGGAAGAAGGCCGAUAGCAAAGCUAUCGGAGGAUAUUCAUACCGGAAACGGACAUGAGGAUCACCCAUGUGGCACAAA | 15.3 | 6.96 |  | 
6 | UUACUGUAAUAGAAGGGUAUUUGGGUUUUACAUGAGGAUCACCCAUGUUUUAUAGGAUAUGUUUAUAGUUUUUAAUCAAGUUUA |  |  | 91.1 | 68.7
7 | AUAUGAGCUAUGGAGGAUAUCCAUAACAAGACAUGAGGAUCACCCAUGUAAUCAAAACAAUAAUGGGAGAAGGCCAUAGCUCAAU | 67.8 | 76.5 |  | 
8 | UCAUGUAUGUAGGAUAUCGAUGUCUUCGGACAUCGAGAAGGACGUACAUGAGGAUCACCCAUGUAACUUGCAUG |  |  | 17.9 | 16.6
9 | CUUCUGUAAGGAUAUGUAAAUUGCUGGCCACACCAGCACCGGCAGAAGGUACAUGAGGAUCACCCAUGUGGGUU |  |  | 219 | 137
10 | AUUAUAUAGCAAGGAUAUAGAAUAUUAUUUUAACAUGAGGAUCACCCAUGUAACCUUAUGUGUAGCUAGAAGGUGCAUUUAUUA |  |  | 73.2 | 109
11 | UUUAUUUUUAGAGGAUAUAUUGUGUGUGAGAGAAUAGAAGGCUAAACAUACAUACAUAACAUGAGGAUCACCCAUGUCCAUGUU | 69.2 | 54.9 |  | 
12 | GUAGCUAUCGGAGGAUAUUCAUAGCGGAAACGGACAUGAGGAUCACCCAUGUGGCUAAAGCCUUGGGAGAAGGCCGAUAGCUAC | 25.8 | 6.64 |  | 
13 | AAACAUGUCCGAGGAUAUCUGGAAACAUUUCCAAGAGAAGGCGGACAUGAGGAUCACCCAUGUCUCUCCUCAUCAAAUCCAAAU |  |  | 9.18 | 88.9
14 | GUAGCUUUCCGAGGAUAUUCAGGGCGUGGAUAUACAUGAGGAUCACCCAUGUGGCGGAAGCCUAGGGAGAAGGCGGGCUGCUUC | 47.7 | 19 |  | 
15 | CUAUCUUGCAAGGAUAUGCAAUUUAUUAUUUAUGCAGAAGGUGCUACAUGAGGAUCACCCAUGUUUCUGGGUUU |  |  | 134 | 257
16 | UUCAGCUCGUGAGGAUAUACAUGUGCUGGAAACAGCACUAUUAAAUUCACAUGAGGAUCACCCAUGUAGAAGGCACGAGCUGAG |  |  | 15.4 | 18.7
17 | GAUUAAUGCAAGGAUAUGCUAUUAAUUUAUUUUGCAGAAGGUGCAACAUGAGGAUCACCCAUGUUGGAGGGUAU |  |  | 22.3 | 33.4
18 | UGCCGAUGAGGAUAUACAUUGAAUUUGAUUCAUGUAAAACUACAUGAGGAUCACCCAUGUAGAAGGCAUUGGCU |  |  | 16.9 | 30.4
19 | ACGCGUUGGGAGAAGGUACAUUAAAUUAGUUACACAUGAGGAUCACCCAUGUAAGGAUAUCCCAUCGUGUAAUAUUAUACAGCA |  |  | 9.76 | 9.62
20 | AGACUGAAGCAAGGAUAUUGUAAGGUUAUCGUACAAGAAGGUGCUGUUUAUGUCUCUUUACAUGAGGAUCACCCAUGUUUUUAA | 22.2 | 23.5 |  | 
21 | GGGAUGUCAGGAUAUCCAAAAGUCUGCCAAUACAGCAGACAGGAGAAGGGACAUGAGGAUCACCCAUGUAAAGA |  |  | 39.5 | 107
22 | UUAUACAUUCGAGGAUAUCGGUGAGAAAUCUUUCGAGAAGGCGAUUCAUGAUGUAUUAUCCUGGACAUGAGGAUCACCCAUGUA | 148 | 92.5 |  | 
23 | AUAAUUUUAUAUAUCAUUUUAAUCAGAAGGCAUAACAUGAGGAUCACCCAUGUAUAUUAUUGUUAUGAGGAUAUGAUUUGGUUA |  |  | 19.1 | 78.3
